Experimental data as given in ChEMBL document CHEMBL1926632, “Cytotoxic triterpenoid saponins from Lysimachia clethroides” (J Nat Prod, 2011).

Columns and labels:
Format in all cases: functional, cell-based
HT-29 = test: Cytotoxicity against human HT-29 cells by MTT assay
Method in brief: (§1)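 MTT read-out following a previously published method. Cell origins: HT-29 colon cancer, HePG2 hepatoma, BGC-823 gastric cancer, A549 lung epithelial, A375 amelanotic melanoma, all human. Paclitaxel served as positive control in the same panel.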

HepG2 = test: Cytotoxicity against human HepG2 cells by MTT assay; method in brief: as §1
BGC-823 = test: Cytotoxicity against human BGC823 cells by MTT assay; method in brief: as §1
A549 = test: Cytotoxicity against human A549 cells by MTT assay; method in brief: as §1
A-375 = test: Cytotoxicity against human A375 cells by MTT assay; method in brief: as §1

`C[C@@H]1O[C@@H](O[C@H]2[C@H](O[C@H]3CO[C@@H](O[C@H]4CC[C@]5(C)[C@H]6CC[C@]78OC[C@@]9(CCC(C)(C)C[C@H]97)C(=O)C[C@@]8(C)[C@]6(C)CC[C@H]5C4(C)C)[C@H](O[C@@H]4O[C@H](CO)[C@@H](O)[C@H](O)[C@H]4O)[C@H]3O)O[C@H](CO)[C@@H](O)[C@@H]2O)[C@H](O)[C@H](O)[C@H]1O` [CLETHROIDOSIDE C] was tested, and the IC50 (HT-29) was 1.99 µM, the IC50 (HepG2) was 1.48 µM and the IC50 (BGC-823) was 1.93 µM. It also gave an IC50 (A549) of 2.62 µM and an IC50 (A-375) of 1.14 µM.
`CC1(C)CC[C@]23CO[C@@]4(CC[C@@H]5[C@@]6(C)CC[C@H](O[C@@H]7OC[C@H](O[C@@H]8O[C@H](CO)[C@@H](O)[C@H](O)[C@H]8O[C@@H]8OC[C@@H](O)[C@H](O)[C@H]8O)[C@H](O)[C@H]7O[C@@H]7O[C@H](CO)[C@@H](O)[C@H](O)[C@H]7O)C(C)(C)[C@@H]6CC[C@@]5(C)[C@]4(C)C[C@H]2O)[C@@H]3C1` [LYSIKOKIANOSIDE 1] was tested, and the IC50 (HT-29) was 1.96 µM, the IC50 (HepG2) was 1 µM and the IC50 (BGC-823) was 1.75 µM. It also gave an IC50 (A549) of 1.91 µM and an IC50 (A-375) of 1.94 µM.
`CC(=O)OC[C@H]1O[C@@H](O[C@H]2[C@H](O[C@H]3CC[C@]4(C)[C@H]5CC[C@]67OC[C@@]8(CCC(C)(C)C[C@H]86)[C@H](O)C[C@@]7(C)[C@]5(C)CC[C@H]4C3(C)C)OC[C@H](O[C@@H]3O[C@H](CO)[C@@H](O)[C@H](O)[C@H]3O[C@@H]3O[C@@H](C)[C@H](O)[C@@H](O)[C@H]3O)[C@@H]2O)[C@H](O)[C@@H](O)[C@@H]1O` [CLETHROIDOSIDE E] gave an IC50 (HT-29) of 1.4 µM, an IC50 (HepG2) of 6.26 µM and an IC50 (BGC-823) of 8.05 µM. It also gave an IC50 (A549) of over 10 µM and an IC50 (A-375) of over 10 µM.
In the case of `C[C@@H]1O[C@@H](O[C@H]2[C@H](O[C@H]3CO[C@@H](O[C@H]4CC[C@]5(C)[C@H]6CC[C@]78OC[C@@]9(CCC(C)(C)C[C@H]97)[C@H](O)C[C@@]8(C)[C@]6(C)CC[C@H]5C4(C)C)[C@H](O[C@@H]4O[C@H](CO)[C@@H](O)[C@H](O)[C@H]4O)[C@H]3O)O[C@H](CO)[C@@H](O)[C@@H]2O)[C@H](O)[C@H](O)[C@H]1O`, the IC50 (HT-29) is reported as 1.96 µM, the IC50 (HepG2) is reported as 0.99 µM and the IC50 (BGC-823) is reported as 2.07 µM. It also gave an IC50 (A549) of 1.95 µM and an IC50 (A-375) of 2.13 µM.
`CC(=O)O[C@H]1C(=O)[C@@]2(C)[C@H]([C@H](OC(=O)c3ccccc3)[C@]3(O)C[C@H](OC(=O)[C@H](O)[C@@H](NC(=O)c4ccccc4)c4ccccc4)C(C)=C1C3(C)C)[C@]1(OC(C)=O)CO[C@@H]1C[C@@H]2O` [PACLITAXEL] was tested, and the IC50 (HT-29) was 0.00394 µM, the IC50 (HepG2) was 0.0044 µM and the IC50 (A549) was 0.0449 µM. For the same compound, the IC50 (A-375) was 0.0049 µM.
For `CC1(C)[C@@H](O[C@@H]2OC[C@H](O[C@@H]3O[C@H](CO)[C@@H](O)[C@H](O)[C@H]3O)[C@H](O)[C@H]2O[C@@H]2O[C@H](CO)[C@@H](O)[C@H](O)[C@H]2O)CC[C@]2(C)[C@H]3CC[C@]45OC[C@@]6(CC[C@](C)(CO)C[C@H]64)[C@H](O)C[C@@]5(C)[C@]3(C)CC[C@@H]12` [ARDISIANOSIDE E], the IC50 (HT-29) was 1.81 µM, the IC50 (HepG2) was 0.75 µM and the IC50 (BGC-823) was 1.14 µM. For the same compound, the IC50 (A549) was 2.47 µM and the IC50 (A-375) was 1.71 µM.
Work on `CC1(C)CC[C@]23CO[C@@]4(CC[C@@H]5[C@@]6(C)CC[C@H](O[C@@H]7OC[C@H](O[C@@H]8O[C@H](CO)[C@@H](O)[C@H](O)[C@H]8O[C@@H]8OC[C@@H](O)[C@H](O)[C@H]8O)[C@H](O)[C@H]7O[C@@H]7O[C@H](CO)[C@@H](O)[C@H](O)[C@H]7O)C(C)(C)[C@@H]6CC[C@@]5(C)[C@]4(C)CC2=O)[C@@H]3C1` [CLETHROIDOSIDE D] yielded an IC50 (HT-29) of 1.98 µM, an IC50 (HepG2) of 1.73 µM and an IC50 (BGC-823) of 1.36 µM. For the same compound, the IC50 (A549) was 2.36 µM and the IC50 (A-375) was 1.91 µM.
In the case of `CC(=O)O[C@H]1[C@H](OC(C)=O)[C@]23CO[C@@]4(CC[C@@H]5[C@@]6(C)CC[C@H](O[C@@H]7OC[C@H](O[C@@H]8O[C@H](CO)[C@@H](O)[C@H](O)[C@H]8O[C@@H]8OC[C@@H](O)[C@H](O)[C@H]8O)[C@H](O)[C@H]7O[C@@H]7O[C@H](CO)[C@@H](O)[C@H](O)[C@H]7O)C(C)(C)[C@@H]6CC[C@@]5(C)[C@]4(C)C[C@H]2O)[C@@H]3CC1(C)C` [CLETHROIDOSIDE F], the IC50 (HT-29) is reported as 2.04 µM, the IC50 (HepG2) is reported as 1.26 µM and the IC50 (BGC-823) is reported as 1.95 µM. For the same compound, the IC50 (A549) was 2.28 µM and the IC50 (A-375) was 2.19 µM.
